System: Aspergillus niger
Assay: Antifungal activity against Aspergillus niger NCIM 596 at 100 ug/disk after 48 hrs by agar disk diffusion method
Assay type: functional
Conditions: NCIM 596, 48 h, read-out: IZ
Method in brief: (§1)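 Fungal disc diffusion on nutrient agar plates pre-inoculated with each fungus. 6 mm sterile paper discs carried the compound in DMSO at the stated amount per disc. Plates were held at 37 °C, and inhibition-zone diameter was measured after 48 h. Values are the mean of three independent triplicate readings.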

Row | Structure (SMILES) | zone of inhibition at 100 µg/disc
1 | Cc1ccc(S(=O)(=O)CC(C2C(N)=NN=C2N)S(=O)(=O)c2ccc(C)cc2)cc1 (stereo not drawn) | 28 mm
2 | CN1C(=N)C(C(CS(=O)(=O)c2ccc(Cl)cc2)S(=O)(=O)c2ccc(Cl)cc2)C(=N)N(C)C1=O (stereo not drawn) | 15 mm
3 | NC1=NC(=O)N=C(N)C1C(CC(=O)c1ccc(Cl)cc1)C(=O)c1ccc(Cl)cc1 (stereo not drawn) | 16 mm

System: Fusarium solani
Assay: Antifungal activity against Fusarium solani NCIM 1330 at 200 ug/disk after 48 hrs by agar disk diffusion method
Assay type: functional
Conditions: NCIM 1330, 48 h, read-out: IZ
Method in brief: as §1

Row | Structure (SMILES) | zone of inhibition at 200 µg/disc
4 | Cc1ccc(S(=O)(=O)CC(C2C(N)=NN=C2N)S(=O)(=O)c2ccc(C)cc2)cc1 (stereo not drawn) | 35 mm
5 | CN1C(=N)C(C(CS(=O)(=O)c2ccc(Cl)cc2)S(=O)(=O)c2ccc(Cl)cc2)C(=N)N(C)C1=O (stereo not drawn) | 19 mm
6 | NC1=NC(=O)N=C(N)C1C(CC(=O)c1ccc(Cl)cc1)C(=O)c1ccc(Cl)cc1 (stereo not drawn) | 19 mm

System: Curvularia lunata
Assay: Antifungal activity against Curvularia lunata NCIM 716 at 100 ug/disk after 48 hrs by agar disk diffusion method
Assay type: functional
Conditions: NCIM 716, 48 h, read-out: IZ
Method in brief: as §1

Row | Structure (SMILES) | zone of inhibition at 100 µg/disc
7 | Cc1ccc(S(=O)(=O)CC(C2C(N)=NN=C2N)S(=O)(=O)c2ccc(C)cc2)cc1 (stereo not drawn) | 31 mm
8 | CN1C(=N)C(C(CS(=O)(=O)c2ccc(Cl)cc2)S(=O)(=O)c2ccc(Cl)cc2)C(=N)N(C)C1=O (stereo not drawn) | 17 mm
9 | NC1=NC(=O)N=C(N)C1C(CC(=O)c1ccc(Cl)cc1)C(=O)c1ccc(Cl)cc1 (stereo not drawn) | 14 mm

System: Bacillus subtilis
Assay: Antibacterial activity against Bacillus subtilis NCIM 2063 at 100 ug/disk after 24 hrs by agar disk diffusion method
Assay type: functional
Conditions: NCIM 2063, 24 h, read-out: IZ
Method in brief: (§2)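 Agar disc diffusion on nutrient agar plates pre-inoculated with each bacterium. Sterile 6 mm filter-paper discs were moistened with compound in DMSO at the stated per-disc amount. Plates were incubated at 37 °C, and the growth-inhibition zone diameter was read after 24 h. Each determination was run in triplicate, and the mean of three independent readings is reported.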

Row | Structure (SMILES) | zone of inhibition at 100 µg/disc
10 | Cc1ccc(S(=O)(=O)CC(C2C(N)=NN=C2N)S(=O)(=O)c2ccc(C)cc2)cc1 (stereo not drawn) | 26 mm
11 | CN1C(=N)C(C(CS(=O)(=O)c2ccc(Cl)cc2)S(=O)(=O)c2ccc(Cl)cc2)C(=N)N(C)C1=O (stereo not drawn) | 15 mm
12 | NC1=NC(=O)N=C(N)C1C(CC(=O)c1ccc(Cl)cc1)C(=O)c1ccc(Cl)cc1 (stereo not drawn) | 12 mm

System: Bacillus subtilis
Assay: Antibacterial activity against Bacillus subtilis NCIM 2063 at 200 ug/disk after 24 hrs by agar disk diffusion method
Assay type: functional
Conditions: NCIM 2063, 24 h, read-out: IZ
Method in brief: as §2

Row | Structure (SMILES) | zone of inhibition at 200 µg/disc
13 | Cc1ccc(S(=O)(=O)CC(C2C(N)=NN=C2N)S(=O)(=O)c2ccc(C)cc2)cc1 (stereo not drawn) | 28 mm
14 | CN1C(=N)C(C(CS(=O)(=O)c2ccc(Cl)cc2)S(=O)(=O)c2ccc(Cl)cc2)C(=N)N(C)C1=O (stereo not drawn) | 17 mm
15 | NC1=NC(=O)N=C(N)C1C(CC(=O)c1ccc(Cl)cc1)C(=O)c1ccc(Cl)cc1 (stereo not drawn) | 14 mm

System: Klebsiella pneumoniae
Assay: Antibacterial activity against Klebsiella pneumoniae NCIM 2957 at 100 ug/disk after 24 hrs by agar disk diffusion method
Assay type: functional
Conditions: NCIM 2957, 24 h, read-out: IZ
Method in brief: as §2

Row | Structure (SMILES) | zone of inhibition at 100 µg/disc
16 | Cc1ccc(S(=O)(=O)CC(C2C(N)=NN=C2N)S(=O)(=O)c2ccc(C)cc2)cc1 (stereo not drawn) | 23 mm
17 | CN1C(=N)C(C(CS(=O)(=O)c2ccc(Cl)cc2)S(=O)(=O)c2ccc(Cl)cc2)C(=N)N(C)C1=O (stereo not drawn) | 12 mm
18 | NC1=NC(=O)N=C(N)C1C(CC(=O)c1ccc(Cl)cc1)C(=O)c1ccc(Cl)cc1 (stereo not drawn) | 11 mm

System: Proteus vulgaris
Assay: Antibacterial activity against Proteus vulgaris NCIM 2027 at 200 ug/disk after 24 hrs by agar disk diffusion method
Assay type: functional
Conditions: NCIM 2027, 24 h, read-out: IZ
Method in brief: as §2

Row | Structure (SMILES) | zone of inhibition at 200 µg/disc
19 | Cc1ccc(S(=O)(=O)CC(C2C(N)=NN=C2N)S(=O)(=O)c2ccc(C)cc2)cc1 (stereo not drawn) | 25 mm
20 | CN1C(=N)C(C(CS(=O)(=O)c2ccc(Cl)cc2)S(=O)(=O)c2ccc(Cl)cc2)C(=N)N(C)C1=O (stereo not drawn) | 13 mm
21 | NC1=NC(=O)N=C(N)C1C(CC(=O)c1ccc(Cl)cc1)C(=O)c1ccc(Cl)cc1 (stereo not drawn) | 12 mm

System: Radical scavenging activity
Assay: Antioxidant activity assessed as DPPH free radical scavenging activity at 100 uM after 20 mins
Assay type: functional
Conditions: not given
Method in brief: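 DPPH scavenging: compound solutions were added to DPPH in dioxane/ethanol and kept at ambient temperature for 20 min. Absorbance was read at 517 nm. The test–control difference was expressed as percent DPPH radical scavenging.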

Row | Structure (SMILES) | inhibition
22 | Cc1ccc(S(=O)(=O)CC(C2C(N)=NN=C2N)S(=O)(=O)c2ccc(C)cc2)cc1 (stereo not drawn) | 59.4%
23 | CN1C(=N)C(C(CS(=O)(=O)c2ccc(Cl)cc2)S(=O)(=O)c2ccc(Cl)cc2)C(=N)N(C)C1=O (stereo not drawn) | 31.6%
24 | NC1=NC(=O)N=C(N)C1C(CC(=O)c1ccc(Cl)cc1)C(=O)c1ccc(Cl)cc1 (stereo not drawn) | 41%

System: Fusarium solani
Assay: Antifungal activity against Fusarium solani NCIM 1330 at 100 ug/disk after 48 hrs by agar disk diffusion method
Assay type: functional
Conditions: NCIM 1330, 48 h, read-out: IZ
Method in brief: as §1

Row | Structure (SMILES) | zone of inhibition at 100 µg/disc
25 | Cc1ccc(S(=O)(=O)CC(C2C(N)=NN=C2N)S(=O)(=O)c2ccc(C)cc2)cc1 (stereo not drawn) | 30 mm
26 | CN1C(=N)C(C(CS(=O)(=O)c2ccc(Cl)cc2)S(=O)(=O)c2ccc(Cl)cc2)C(=N)N(C)C1=O (stereo not drawn) | 16 mm
27 | NC1=NC(=O)N=C(N)C1C(CC(=O)c1ccc(Cl)cc1)C(=O)c1ccc(Cl)cc1 (stereo not drawn) | 17 mm

System: Staphylococcus aureus
Assay: Antibacterial activity against Staphylococcus aureus NCIM 5021 at 100 ug/disk after 24 hrs by agar disk diffusion method
Assay type: functional
Conditions: NCIM 5021, 24 h, read-out: IZ
Method in brief: as §2

Row | Structure (SMILES) | zone of inhibition at 100 µg/disc
28 | Cc1ccc(S(=O)(=O)CC(C2C(N)=NN=C2N)S(=O)(=O)c2ccc(C)cc2)cc1 (stereo not drawn) | 27 mm
29 | CN1C(=N)C(C(CS(=O)(=O)c2ccc(Cl)cc2)S(=O)(=O)c2ccc(Cl)cc2)C(=N)N(C)C1=O (stereo not drawn) | 16 mm
30 | NC1=NC(=O)N=C(N)C1C(CC(=O)c1ccc(Cl)cc1)C(=O)c1ccc(Cl)cc1 (stereo not drawn) | 13 mm

System: Curvularia lunata
Assay: Antifungal activity against Curvularia lunata NCIM 716 at 200 ug/disk after 48 hrs by agar disk diffusion method
Assay type: functional
Conditions: NCIM 716, 48 h, read-out: IZ
Method in brief: as §1

Row | Structure (SMILES) | zone of inhibition at 200 µg/disc
31 | Cc1ccc(S(=O)(=O)CC(C2C(N)=NN=C2N)S(=O)(=O)c2ccc(C)cc2)cc1 (stereo not drawn) | 33 mm
32 | CN1C(=N)C(C(CS(=O)(=O)c2ccc(Cl)cc2)S(=O)(=O)c2ccc(Cl)cc2)C(=N)N(C)C1=O (stereo not drawn) | 21 mm
33 | NC1=NC(=O)N=C(N)C1C(CC(=O)c1ccc(Cl)cc1)C(=O)c1ccc(Cl)cc1 (stereo not drawn) | 18 mm

System: Aspergillus niger
Assay: Antifungal activity against Aspergillus niger NCIM 596 at 200 ug/disk after 48 hrs by agar disk diffusion method
Assay type: functional
Conditions: NCIM 596, 48 h, read-out: IZ
Method in brief: as §1

Row | Structure (SMILES) | zone of inhibition at 200 µg/disc
34 | Cc1ccc(S(=O)(=O)CC(C2C(N)=NN=C2N)S(=O)(=O)c2ccc(C)cc2)cc1 (stereo not drawn) | 31 mm
35 | CN1C(=N)C(C(CS(=O)(=O)c2ccc(Cl)cc2)S(=O)(=O)c2ccc(Cl)cc2)C(=N)N(C)C1=O (stereo not drawn) | 17 mm
36 | NC1=NC(=O)N=C(N)C1C(CC(=O)c1ccc(Cl)cc1)C(=O)c1ccc(Cl)cc1 (stereo not drawn) | 20 mm

System: Proteus vulgaris
Assay: Antibacterial activity against Proteus vulgaris NCIM 2027 at 100 ug/disk after 24 hrs by agar disk diffusion method
Assay type: functional
Conditions: NCIM 2027, 24 h, read-out: IZ
Method in brief: as §2

Row | Structure (SMILES) | zone of inhibition at 100 µg/disc
37 | Cc1ccc(S(=O)(=O)CC(C2C(N)=NN=C2N)S(=O)(=O)c2ccc(C)cc2)cc1 (stereo not drawn) | 22 mm
38 | CN1C(=N)C(C(CS(=O)(=O)c2ccc(Cl)cc2)S(=O)(=O)c2ccc(Cl)cc2)C(=N)N(C)C1=O (stereo not drawn) | 11 mm
39 | NC1=NC(=O)N=C(N)C1C(CC(=O)c1ccc(Cl)cc1)C(=O)c1ccc(Cl)cc1 (stereo not drawn) | 10 mm

System: Staphylococcus aureus
Assay: Antibacterial activity against Staphylococcus aureus NCIM 5021 at 200 ug/disk after 24 hrs by agar disk diffusion method
Assay type: functional
Conditions: NCIM 5021, 24 h, read-out: IZ
Method in brief: as §2

Row | Structure (SMILES) | zone of inhibition at 200 µg/disc
40 | Cc1ccc(S(=O)(=O)CC(C2C(N)=NN=C2N)S(=O)(=O)c2ccc(C)cc2)cc1 (stereo not drawn) | 29 mm
41 | CN1C(=N)C(C(CS(=O)(=O)c2ccc(Cl)cc2)S(=O)(=O)c2ccc(Cl)cc2)C(=N)N(C)C1=O (stereo not drawn) | 18 mm
42 | NC1=NC(=O)N=C(N)C1C(CC(=O)c1ccc(Cl)cc1)C(=O)c1ccc(Cl)cc1 (stereo not drawn) | 15 mm

System: Klebsiella pneumoniae
Assay: Antibacterial activity against Klebsiella pneumoniae NCIM 2957 at 200 ug/disk after 24 hrs by agar disk diffusion method
Assay type: functional
Conditions: NCIM 2957, 24 h, read-out: IZ
Method in brief: as §2

Row | Structure (SMILES) | zone of inhibition at 200 µg/disc
43 | Cc1ccc(S(=O)(=O)CC(C2C(N)=NN=C2N)S(=O)(=O)c2ccc(C)cc2)cc1 (stereo not drawn) | 26 mm
44 | CN1C(=N)C(C(CS(=O)(=O)c2ccc(Cl)cc2)S(=O)(=O)c2ccc(Cl)cc2)C(=N)N(C)C1=O (stereo not drawn) | 14 mm
45 | NC1=NC(=O)N=C(N)C1C(CC(=O)c1ccc(Cl)cc1)C(=O)c1ccc(Cl)cc1 (stereo not drawn) | 13 mm

System: not listed separately
Assay: Antioxidant activity assessed as nitric oxide production at 100 uM after 120 mins by Griess reagent method
Assay type: functional
Conditions: not given
Method in brief: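 Nitric oxide assay with Griess read-out. At intervals, 0.5 ml of incubation solution was mixed with 0.5 ml Griess reagent (1% sulfanilamide, 0.1% N-naphthylethylenediamine dihydrochloride, 2% o-phosphoric acid in water). The control received an equal amount of solvent and was handled identically.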

Row | Structure (SMILES) | inhibition
46 | Cc1ccc(S(=O)(=O)CC(C2C(N)=NN=C2N)S(=O)(=O)c2ccc(C)cc2)cc1 (stereo not drawn) | 60.5%
47 | CN1C(=N)C(C(CS(=O)(=O)c2ccc(Cl)cc2)S(=O)(=O)c2ccc(Cl)cc2)C(=N)N(C)C1=O (stereo not drawn) | 30.2%
48 | NC1=NC(=O)N=C(N)C1C(CC(=O)c1ccc(Cl)cc1)C(=O)c1ccc(Cl)cc1 (stereo not drawn) | 39.4%
